Experimental findings from ChEMBL document CHEMBL1142894, “Preparation of 5-aryl-3-alkylthio-l,2,4-triazoles and corresponding sulfones with antiinflammatory-analgesic activity” (Bioorg Med Chem, 2007) are described below.

Active and inactive are the calls of the source. No cut-off for these calls is given here.

In data set [1] the test system is Mus musculus. The data set is described as follows: Inhibition of carrageenan-induced paw edema in Swiss albino mouse at 100 mg/kg, po after 180 mins relative to control. Format: functional. Particulars: 3 h. In short, it runs like this:
(§1)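 Oral dosing in 0.5% CMC; vehicle to controls. Then carrageenan (0.5 mg/25 ll, freshly suspended in 154 mM saline) injected into the right hind paw subplantar tissue; saline into the left paw. Right-left footpad thickness difference measured by dial gauge calliper every 90 min over 6 h. Inhibition % is relative to vehicle control. n = 6; mean ± SEM.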

Data set [2] has as its system Mus musculus. Description: Inhibition of p-benzoquinone-induced writhing in Swiss albino mouse at 200 mg/kg, po relative to control. Format: functional. The method in brief:
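Mice, n = 6 per group, dosed orally with a suspension in 0.5% sodium CMC. 60 min later, 0.1 ml/10 g of 2.5% […] p-benzoquinone in distilled water given ip. Abdominal writhes counted per animal for 15 min, starting 5 min after injection. Expressed as % change in mean writhing count versus vehicle controls.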

Data set [3] relates to Mus musculus. Description: Inhibition of carrageenan-induced paw edema in Swiss albino mouse at 100 mg/kg, po after 90 mins relative to control. Particulars: 1.5 h. Format: functional. In short, it runs like this: as §1
Data set [4] concerns Mus musculus. Description: Antiinflammatory activity against carrageenan-induced paw edema in Swiss albino mouse assessed as swelling thickness at 100 mg/kg, po after 270 mins. Format: functional. In short, it runs like this:
as §1

For data set [5], the system named is Mus musculus. Description: Antiinflammatory activity against carrageenan-induced paw edema in Swiss albino mouse assessed as swelling thickness at 100 mg/kg, po after 90 mins. Format: functional. The method in brief:
as §1

In data set [6] the test system is Mus musculus. Description: Antiinflammatory activity in Swiss albino mouse assessed as inhibition of carrageenan-induced paw edema at 50 mg/kg, po. Format: functional.
The subject of data set [7] is Mus musculus. Description: Inhibition of carrageenan-induced paw edema in Swiss albino mouse at 50 mg/kg, po after 360 mins relative to control. Particulars: 6 h. Type of data set: functional. The method in brief:
(§2)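 Mice, n = 6 per group. Test agent given orally as a suspension in 0.5% sodium CMC in distilled water; controls received vehicle only. Afterwards, 0.5 mg/25 ll carrageenan in saline (154 mM NaCl) injected subplantar into the right hind paw, saline into the left. Right-minus-left footpad thickness measured by dial gauge caliper every 90 min for 6 h. Inhibition is relative to vehicle-control group means.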

Data set [8] deals with Mus musculus. Description: Inhibition of carrageenan-induced paw edema in Swiss albino mouse at 50 mg/kg, po after 90 mins relative to control. Type of data set: functional. Particulars: 1.5 h. The method in brief: as §2
For data set [9], the system named is Mus musculus. The data set is described as follows: Gastric-ulcerogenic effect in Swiss albino mouse assessed as lesions at 25 mg/kg, po. Type of data set: functional, organism-based. Further details: dose 25 mg/kg. The method in brief: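 Mice killed under deep ether anesthesia 3 h after the writhing test; the oral dose in 0.5% CMC was the one used in that test. Stomachs removed, opened along the great curvature and examined under a dissecting microscope for lesions or bleeding. Reported as ratio of ulceration; n = 6.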

For data set [10], the system named is Mus musculus. Description: Analgesic activity against p-benzoquinone-induced abdominal constriction in Swiss albino mouse assessed as number of writhings at 200 mg/kg, po. Format: functional, Abdomen. The method in brief:
(§3)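 Test samples given orally in 0.5% CMC; vehicle to controls. 60 min later, 2.5% (v/v) p-benzoquinone in distilled water, 0.1 ml/10 g, given i.p. Mice housed singly; writhes counted for 15 min starting 5 min after injection. Activity is % change from vehicle controls. n = 6; mean ± SEM.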

Data set [11] deals with Mus musculus. Description: Inhibition of carrageenan-induced paw edema in Swiss albino mouse at 200 mg/kg, po after 270 mins relative to control. Type of data set: functional. The note with it: 4.5 h. The method in brief: as §1
For data set [12], the system named is Mus musculus. The data set is described as follows: Antiinflammatory activity against carrageenan-induced paw edema in Swiss albino mouse assessed as swelling thickness at 25 mg/kg, po after 180 mins. Format: functional. The method in brief: as §1
In data set [13] the test system is Mus musculus. The data set is described as follows: Antiinflammatory activity against carrageenan-induced paw edema in Swiss albino mouse assessed as swelling thickness at 200 mg/kg, po after 360 mins. Type of data set: functional. The method in brief: as §1
The subject of data set [14] is Mus musculus. The data set is described as follows: Inhibition of carrageenan-induced paw edema in Swiss albino mouse at 25 mg/kg, po after 360 mins relative to control. Format: functional. Particulars: 6 h. The method in brief:
as §1

In data set [15] the test system is Mus musculus. The data set is described as follows: Antiinflammatory activity against carrageenan-induced paw edema in Swiss albino mouse assessed as swelling thickness at 50 mg/kg, po after 360 mins. Type of data set: functional. In short, it runs like this:
as §1

In data set [16] the test system is Mus musculus. Description: Antiinflammatory activity against carrageenan-induced paw edema in Swiss albino mouse assessed as swelling thickness at 200 mg/kg, po after 90 mins. Type of data set: functional. In short, it runs like this:
as §1

Data set [17] concerns Mus musculus. Description: Analgesic activity against p-benzoquinone-induced abdominal constriction in Swiss albino mouse assessed as number of writhings at 25 mg/kg, po. Type of data set: functional, Abdomen. The method in brief:
as §3

Data set [18] deals with Mus musculus. The data set is described as follows: Acute toxicity in Swiss albino mouse assessed as lethal effect at 200 mg/kg/day, po after 72 hrs. Type of data set: organism-based. Further details: route oral. Particulars: in vivo. In short, it runs like this: (§4)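 Oral single dose suspended in 0.5% carboxymethylcellulose, given after a 24 h fast; food and water returned 1 h after dosing. Vehicle-only controls. Mice observed at 1 h, then once daily for 72 h, for toxic signs and mortality.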

The subject of data set [19] is Mus musculus. The data set is described as follows: Antiinflammatory activity against carrageenan-induced paw edema in Swiss albino mouse assessed as swelling thickness at 50 mg/kg, po after 90 mins. Type of data set: functional. The method in brief:
as §1

In data set [20] the test system is Mus musculus. The data set is described as follows: Antiinflammatory activity against carrageenan-induced paw edema in Swiss albino mouse assessed as swelling thickness at 50 mg/kg, po after 180 mins. Type of data set: functional. In short, it runs like this: as §1
Data set [21] relates to Mus musculus. The data set is described as follows: Inhibition of carrageenan-induced paw edema in Swiss albino mouse at 25 mg/kg, po after 90 mins relative to control. Format: functional. Particulars: 1.5 h. In short, it runs like this:
as §1

Data set [22] concerns Mus musculus. The data set is described as follows: Analgesic activity against p-benzoquinone-induced abdominal constriction in Swiss albino mouse assessed as number of writhings at 50 mg/kg, po. Type of data set: functional, Abdomen. The method in brief:
as §3

Data set [23] concerns Mus musculus. The data set is described as follows: Acute toxicity in Swiss albino mouse assessed as lethal effect at 50 mg/kg/day, po after 72 hrs. Format: organism-based. Further details: route oral. Particulars: in vivo. In short, it runs like this: as §4
Data set [24] deals with Mus musculus. Description: Inhibition of carrageenan-induced paw edema in Swiss albino mouse at 200 mg/kg, po after 360 mins relative to control. Type of data set: functional. Particulars: 6 h. In short, it runs like this:
as §1

Regarding `CCS(=O)(=O)c1nc(-c2ccccc2Cl)n[nH]1`, the inhibition in vivo at 100 mg/kg in data set [1] stood at 34.4%; in data set [3] it was 33.4%. The inhibition in vivo at 200 mg/kg was determined as 10.7% in data set [2], 19.9% in data set [11] and 21.5% in data set [24]. For the same compound, the Activity in [4] is 35 10^-2mm; in data set [5], 29.8 10^-2mm; in data set [10], 45.9; in data set [12], 54.4 10^-2mm; in [13], 56.5 10^-2mm; in data set [15], 40.5 10^-2mm. Besides, the Activity was 43.1 10^-2mm in [16]; 38.2 in data set [17]; “Non-toxic” in [18]; 36.2 10^-2mm in data set [19]; 35.8 10^-2mm in [20]; 23.4 in [22]. Further, in [23], the Activity result is “Non-toxic”. The inhibition in vivo at 50 mg/kg is 37.9% in [6], 43.8% in [7] and 31.9% in data set [8]. Moreover, in [9], the result was Active. Further, the inhibition in vivo at 25 mg/kg in data set [14] is 14.6%; in [21], 11.3%.
